Test results published in publication PMC2756064 (Journal of medicinal chemistry, 2009).
Square brackets hold non-standard residues; d marks the D form. Peptide text beside a SMILES is read from it. * marks the point of attachment. Hmp(2R,3S) = CC[C@H](C)[C@@H](O)C(=O)O; Sta = CC(C)C[C@H](N)[C@@H](O)CC(=O)O; NMe2Val = CC(C)[C@@H](C(=O)*)N(C)C; dNMeF = CN[C@H](Cc1ccccc1)C(=O)O; NMeQ = CN[C@@H](CCC(N)=O)C(=O)O; dHiv = CC(C)[C@@H](O)C(=O)O; Hiv = CC(C)[C@H](O)C(=O)O; Isovaleryl = CC(C)CC(=O)*

Tests used:
ADAM9 = molecular target: T1, ADAM9 (Homo sapiens, UniProt Q13443); assay: Protease inhibition screen and IC50 assay, ADAM9; format: biochemical; settings: 10 μM, panel of 59 proteases
T1 sequence (Q13443 29-819): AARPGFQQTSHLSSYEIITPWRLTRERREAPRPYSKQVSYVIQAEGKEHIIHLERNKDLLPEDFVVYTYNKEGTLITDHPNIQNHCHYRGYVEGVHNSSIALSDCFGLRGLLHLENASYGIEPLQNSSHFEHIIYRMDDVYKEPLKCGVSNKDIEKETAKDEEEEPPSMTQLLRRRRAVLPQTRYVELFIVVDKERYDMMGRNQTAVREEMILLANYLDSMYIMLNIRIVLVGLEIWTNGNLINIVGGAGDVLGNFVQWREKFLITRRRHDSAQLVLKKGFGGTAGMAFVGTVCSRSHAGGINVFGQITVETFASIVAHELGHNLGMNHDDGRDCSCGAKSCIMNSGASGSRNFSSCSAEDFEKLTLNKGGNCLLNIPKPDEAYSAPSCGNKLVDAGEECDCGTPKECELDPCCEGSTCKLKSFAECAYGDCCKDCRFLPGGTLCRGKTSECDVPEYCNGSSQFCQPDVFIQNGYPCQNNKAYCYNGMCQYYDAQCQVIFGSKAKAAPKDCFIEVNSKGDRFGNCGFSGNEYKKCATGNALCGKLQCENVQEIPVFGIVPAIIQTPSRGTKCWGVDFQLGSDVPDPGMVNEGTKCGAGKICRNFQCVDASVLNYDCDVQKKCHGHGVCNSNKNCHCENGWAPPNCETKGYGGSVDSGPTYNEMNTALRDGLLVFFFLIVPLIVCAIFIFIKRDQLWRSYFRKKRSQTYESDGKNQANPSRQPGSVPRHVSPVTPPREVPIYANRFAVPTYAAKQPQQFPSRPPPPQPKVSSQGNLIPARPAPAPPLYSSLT

ADAM10 = molecular target: T2, ADAM10 (Homo sapiens, UniProt O14672); assay: Protease inhibition screen and IC50 assay, ADAM10; format: biochemical; settings: 10 μM, panel of 59 proteases
T2 sequence (O14672 214-748): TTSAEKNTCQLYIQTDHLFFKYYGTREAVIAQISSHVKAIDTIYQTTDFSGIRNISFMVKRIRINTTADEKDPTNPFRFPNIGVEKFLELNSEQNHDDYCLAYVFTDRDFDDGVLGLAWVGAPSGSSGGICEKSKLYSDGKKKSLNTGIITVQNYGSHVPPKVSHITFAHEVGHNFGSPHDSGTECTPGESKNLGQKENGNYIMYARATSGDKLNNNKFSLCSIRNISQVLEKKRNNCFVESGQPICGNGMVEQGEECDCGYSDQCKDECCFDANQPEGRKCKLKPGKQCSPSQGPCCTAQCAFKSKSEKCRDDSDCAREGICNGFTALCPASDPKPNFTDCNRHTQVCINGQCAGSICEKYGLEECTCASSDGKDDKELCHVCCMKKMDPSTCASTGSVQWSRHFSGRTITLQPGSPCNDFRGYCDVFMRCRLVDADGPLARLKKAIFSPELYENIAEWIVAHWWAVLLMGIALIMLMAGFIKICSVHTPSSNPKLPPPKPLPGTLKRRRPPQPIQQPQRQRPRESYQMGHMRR

TACE = TACE (Homo sapiens, UniProt P78536); assay: Protease inhibition screen and IC50 assay, TACE; format: biochemical; settings: 10 μM, panel of 59 proteases
TACE, sequence (P78536 215-824): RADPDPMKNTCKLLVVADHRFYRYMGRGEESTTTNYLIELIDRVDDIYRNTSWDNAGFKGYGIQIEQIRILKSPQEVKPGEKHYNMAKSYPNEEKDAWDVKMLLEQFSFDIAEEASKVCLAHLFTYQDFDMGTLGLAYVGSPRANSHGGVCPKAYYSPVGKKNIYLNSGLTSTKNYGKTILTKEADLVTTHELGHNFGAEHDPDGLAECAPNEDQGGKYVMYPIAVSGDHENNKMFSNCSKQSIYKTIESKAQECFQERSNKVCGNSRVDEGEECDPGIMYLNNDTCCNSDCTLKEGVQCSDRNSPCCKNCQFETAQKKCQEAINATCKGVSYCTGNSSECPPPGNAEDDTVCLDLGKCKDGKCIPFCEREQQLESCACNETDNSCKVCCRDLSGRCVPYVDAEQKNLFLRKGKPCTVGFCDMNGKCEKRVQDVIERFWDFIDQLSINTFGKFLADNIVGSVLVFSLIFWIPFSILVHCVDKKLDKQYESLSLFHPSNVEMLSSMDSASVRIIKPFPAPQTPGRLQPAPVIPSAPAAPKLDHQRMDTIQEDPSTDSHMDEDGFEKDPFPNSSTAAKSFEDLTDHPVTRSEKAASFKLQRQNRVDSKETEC

[1] = tested on: MCF7 cell lysate (cellular cathepsins D and E); assay: Inhibition of cellular cathepsins in MCF7 cell lysate; format: biochemical
[2] = tested on: human peripheral blood mononuclear cells (CD3+ T cells); assay: T cell proliferation in PBMCs in response to exogenous antigen; format: cell-based
How it was run: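 Human PBMCs were isolated from buffy coats by Ficoll-Hypaque density gradient centrifugation, washed in PBS, and checked for viability by trypan blue. They were cultured in RPMI 1640 with 2 mM L-glutamine, penicillin/streptomycin and 10% FBS, with test compound at various concentrations. Cells were antibody-stained for 30 min at 4 °C, then permeabilised for intracellular staining and fixed in 2% paraformaldehyde. Lymphocytes were gated by forward/side scatter, with 50,000 cells per sample and isotype controls.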

[3] = tested on: monocyte derived dendritic cells and CD4+ T cells (autologous); assay: Autologous mixed lymphocyte reaction; format: cell-based, human; settings: autologous MLR
[4] = tested on: monocyte derived dendritic cells and CD4+ T cells (allogeneic); assay: Allogeneic mixed lymphocyte reaction; format: cell-based, human; settings: allogeneic MLR
Cathepsin E = molecular target: T3, Cathepsin E (Homo sapiens, UniProt P14091); assay: Protease inhibition screen and IC50 assay, cathepsin E; format: biochemical; settings: result in words
T3 sequence (P14091 54-396): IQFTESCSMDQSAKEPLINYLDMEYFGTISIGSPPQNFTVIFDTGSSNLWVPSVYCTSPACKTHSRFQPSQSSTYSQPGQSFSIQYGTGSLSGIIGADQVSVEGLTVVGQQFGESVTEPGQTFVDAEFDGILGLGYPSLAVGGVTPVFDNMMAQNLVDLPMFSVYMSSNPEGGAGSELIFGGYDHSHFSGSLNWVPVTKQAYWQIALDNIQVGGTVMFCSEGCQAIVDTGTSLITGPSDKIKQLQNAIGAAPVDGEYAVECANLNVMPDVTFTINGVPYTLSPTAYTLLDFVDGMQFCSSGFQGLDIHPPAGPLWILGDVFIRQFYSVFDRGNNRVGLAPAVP

[5] = Solubility in DMSO for dilution series; format: physicochemical

COC(=O)[C@@H]1CCCN1C(=O)[C@@H](Cc1ccccc1)N(C)C(=O)[C@H](C)NC(=O)[C@@H](NC(=O)C[C@H](O)[C@H](CC(C)C)NC(=O)[C@H](CC(N)=O)NC(=O)[C@H](CC(C)C)NC(=O)[C@H](OC(=O)[C@@H](OC(=O)[C@H](C(C)C)N(C)C)C(C)C)C(C)C)[C@@H](C)O [Compound 1, grassystatin A] (NMe2Val-[Hiv][dHiv]LN[Sta]TA[dNMeF]P-OMe)
inhibitory activity in protease screen (ADAM9): compromised activities
inhibitory activity in protease screen (ADAM10): compromised activities
inhibitory activity in protease screen (TACE): compromised activities
decrease in potency compared to purified cathepsin E ([1]; MCF7 lysate): 564 fold
difference in IC50 compared to pepstatin A ([1]; MCF7 lysate): 100 fold
IC50 ([1]; read-out: apparent IC50, MCF7 lysate treated directly): ~500 nM
T cell proliferation in response to exogenous antigen (TTc) ([2]; 10 μM, CD3+ lymphocytes): significantly reduce
T cell viability ([2]; same experiment, data not shown): unaffected
interferon-γ (IFN-γ) in response to antigen presentation [3]: inhibit upregulation
interleukin-17 (IL-17) in response to antigen presentation [3]: inhibit upregulation
T cell proliferation ([3]; TTc + PMA, 5 days): reduce T cell proliferation in a dose dependent manner
IFN-γ production [4]: significant downregulation
IL-17 production [4]: significant downregulation

CC(C)CC(=O)N[C@H](C(=O)N[C@H](C(=O)N[C@@H](CC(C)C)[C@@H](O)CC(=O)N[C@@H](C)C(=O)N[C@@H](CC(C)C)[C@@H](O)CC(=O)O)C(C)C)C(C)C [Pepstatin A, pepstatin A] (Isovaleryl-VV[Sta]A[Sta]-OH)
discrimination between cathepsins D and E (Cathepsin E): did not discriminate

CC[C@H](C)[C@H](NC(=O)C[C@H](O)[C@H](CC(C)C)NC(=O)[C@H](CCC(N)=O)N(C)C(=O)[C@H](CC(C)C)NC(=O)[C@H](O)[C@@H](C)CC)C(=O)NCC(=O)N(C)[C@H](Cc1ccccc1)C(=O)N1CCC[C@H]1C(=O)OC [Compound 3, grassystatin C] ({Hmp(2R,3S)}-L[NMeQ][Sta]IG[dNMeF]P-OMe)
solubility in DMSO [5]: insoluble in DMSO
